# ARFGAP1 inhibitor: inhibitors of rat ARFGAP1 GAP activity, primary screen, biochemical, fluorescence polarization, GDP tracer. ADP-ribosylation factor GTPase-activating protein 1 (Rattus norvegicus), Q62848. Arfgap1-stimulated ARF1 GTP hydrolysis, GDP FP detection. inhibition, % at 16.5 µM. actives 0.26% (n = 360,000);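 active means inhibition above a per-plate limit, mean inhibition of low control wells plus 3 SD, cut at about 25% in these data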;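 further: 0% = DMSO wells with enzyme and 100% = wells lacking Arfgap1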
#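 Material: rat Arfgap1 catalytic domain, aa 1-136; also added: human ARF1(Δ1-17)-GTP substrate; compound dosing: one concentration, 16.5 µM, DMSO 1.26%; incubation: GTP hydrolysis reaction 2 h at 25 °C; measured by: Tracer-displacement fluorescence polarization with EDTA stop, 620/688 nm; evaluation: % inhibition from polarization; repeats: one replicate per compound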
# ASAP1 inh: inhibitors of human ASAP1 ArfGAP activity, primary screen, biochemical, fluorescence polarization; Arf-GAP with SH3 domain, ANK repeat and PH domain-containing protein 1 (Homo sapiens), …; ASAP1-stimulated ARF1 GTP hydrolysis, GDP FP detection; inhibition, % at 16.5 µM; actives 0.19% (n = 360,000); AID 624377, 2012; in the data active means inhibition above about 25%;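 further: 0% = vehicle with enzyme and substrate and 100% = no enzyme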
# Target sequence (Q9ULH1 325-724 limits assumed): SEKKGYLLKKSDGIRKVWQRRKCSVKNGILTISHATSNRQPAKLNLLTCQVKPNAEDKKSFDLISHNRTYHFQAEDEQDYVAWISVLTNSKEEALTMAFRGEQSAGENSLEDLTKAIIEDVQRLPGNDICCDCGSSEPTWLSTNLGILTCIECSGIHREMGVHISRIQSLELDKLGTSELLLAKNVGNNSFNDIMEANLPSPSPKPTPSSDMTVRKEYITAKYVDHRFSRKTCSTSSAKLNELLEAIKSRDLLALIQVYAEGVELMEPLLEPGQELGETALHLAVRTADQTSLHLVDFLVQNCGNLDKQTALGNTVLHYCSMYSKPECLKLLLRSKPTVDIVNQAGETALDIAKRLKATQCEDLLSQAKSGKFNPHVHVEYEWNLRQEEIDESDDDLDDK
# PAFAH1B2 FP inh: PAFAH1B2 enzyme inhibitors, primary screen, biochemical, fluorescence polarization, human; Platelet-activating factor acetylhydrolase IB subunit alpha2 (Homo sapiens), P68402; recombinant PAFAH1B2, FP-rhodamine activity probe; inhibition, % at 3.39 µM; actives 1.2% (n = 340,000);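 active means inhibition above the mean of all tested compounds plus 3 SD, cut at about 24% in these data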;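 further: 0% = enzyme with DMSO and 100% = wells lacking PAFAH1B2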
# pPAFAH FP inh: pPAFAH enzyme inhibitors, primary screen, biochemical, fluorescence polarization, human; Platelet-activating factor acetylhydrolase (Homo sapiens), Q13093; recombinant pPAFAH, FP-rhodamine probe fluorescence polarization; inhibition, % at 3.39 µM; actives 1.5% (n = 330,000);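 active means inhibition above the mean inhibition across the screen plus 3 SD, cut at about 25% in these data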;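 further: inhibitors block binding of the rhodamine activity-based probe so polarization drops; 0% = enzyme with DMSO and 100% = wells lacking pPAFAH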
# PAFAH1B3 inh: PAFAH1B3 enzyme inhibitors, primary screen, biochemical, fluorescence polarization, human; recombinant PAFAH1B3, FP-rhodamine probe; inhibition, % at 3.39 µM; actives 0.28% (n = 340,000);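 active means inhibition above the screen-wide average of all tested compounds plus 3 SD, cut at about 25% in these data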;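 further: 0% = enzyme with DMSO only and 100% = wells lacking PAFAH1B3 protein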
# PAFAH2 FP inh: PAFAH2 enzyme inhibitors, primary screen, biochemical, fluorescence polarization, human. Platelet-activating factor acetylhydrolase 2, cytoplasmic (Homo sapiens), Q99487. recombinant PAFAH2, FP-rhodamine activity probe. inhibition, % at 3.39 µM. actives 0.99% (n = 340,000). AID 492956, 2010;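 active means inhibition above the mean over all tested compounds plus 3 SD, cut at about 30% in these data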;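 further: inhibitors block probe labeling of enzyme so polarization drops; 0% = enzyme with DMSO and 100% = wells lacking PAFAH2 protein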
# * = called active by the depositor; · = no result shown; ! = a repeat was not active. Shown are actives, neighbours in structure and some others; about 2.7% of the full set was active somewhere.
SMILES,ARFGAP1 inhibitor,ASAP1 inh,PAFAH1B2 FP inh,pPAFAH FP inh,PAFAH1B3 inh,PAFAH2 FP inh
C=CC[C@H](CC(=O)N(CCO)Cc1ccccc1)C(=O)NC[C@@H](OC(=O)[C@@H](CC=C)Cc1ccc(F)cc1)c1ccccc1,1,-11,4,5,6,0
COc1ccc(/C=C/C(=O)OCC(=O)c2cc(C)ccc2C)cc1,3,-7,·,·,·,·
O=C(NNS(=O)(=O)c1ccc(Br)cc1)c1ccccc1-n1cccc1,8,-14,29*,-1,8,3
Nc1ccccc1C(=O)N1O[C@@H]2C=C[C@H]1CC2,4,8,4,0,6,4
CC1(Cc2ccccc2OC(F)(F)F)C(=O)Nc2ccc(-c3ccsc3)cc21 (stereo not drawn),9,5,·,·,·,·
O=S(=O)(Nc1ccc(Cc2ccncc2)cc1)c1ccc(Cl)c(Cl)c1,15,-4,8,25*,6,0
COc1cccc(C(=O)N(Cc2ccco2)Cc2cc3cccc(C)c3[nH]c2=O)c1,7,3,2,25*,9,-4
COc1ccc(S(=O)(=O)/N=C2/NC(=O)/C(=C/c3ccco3)S2)cc1,-22,-4,-2,32*,19,28
CN(C)C(CNC(=O)c1ccc(S(=O)(=O)Nc2ccccc2)cc1)c1ccco1 (stereo not drawn),-9,1,2,29*,6,1
CN(C)CC[C@@H](c1ccc(Cl)cc1)c1ccccn1,3,0,0,-3,1,1
O=C1c2cc(O)cc(O)c2C(=O)c2c1cc(O)c([C@@H](CO)CCO)c2O,-3,13,19,31*,17,18
O=C(CSc1nc2ccccc2s1)Nc1cc(S(=O)(=O)N2CCOCC2)ccc1O,7,-5,87*,18,19,84*
COc1cccc(CNC(=O)[C@H]2CCCN2C(=O)[C@H]2CCCN2S(=O)(=O)c2cccc(C)c2)c1,-6,-12,·,·,·,·
COC(=O)C1=C(C)N(C)C(=NCc2ccc3c(c2)OCO3)NC1c1cccc(Cl)c1 (stereo not drawn),11,20,·,·,·,·
CC(C)(C)c1ccc(NC(=O)COC(=O)c2ccc(NS(=O)(=O)c3ccc(F)c(F)c3)cc2)cc1,17,20,-6,31*,-9,24
Cc1ccc(C2NC(=O)c3n[nH]c(C)c32)cc1 (stereo not drawn),-11,2,·,·,·,·
Cc1ccc(Nc2c([N+](=O)[O-])c(=O)oc3ccccc23)cc1,5,-1,-2,4,12,1
CN1CCc2cccc3c2[C@H]1Cc1ccc(O)c(O)c1-3,6,3,0,25*!,7,8
Cc1ccccc1S(=O)(=O)N(C)C[C@@H]1OCc2cn(nn2)CCCC(=O)N([C@@H](C)CO)C[C@H]1C,-12,-20,·,·,·,·
Cc1ccccc1NS(=O)(=O)c1ccc(OCCNS(C)(=O)=O)cc1,0,9,-6,32*,1,0
COC(=O)c1c(NC(=O)COC(=O)CCNS(=O)(=O)c2ccccc2)sc(C)c1C,6,1,3,26*,2,9
Cc1nnc(SCc2ccc(Cl)cc2Cl)[nH]c1=O,-9,11,27*,21,6,12
COc1ccc([C@@H]2CC=C(C(=O)O)[C@H](c3ccc(C)cc3)N2S(=O)(=O)c2ccc(C)cc2)cc1OC,-14,-17,12,7,6,-1
Cc1noc(/C=C/c2ccco2)c1S(=O)(=O)N1CCC(C(=O)N2CCc3ccccc3C2)CC1,·,·,1,30*,2,-12
COc1cc(CN2CCNC(=O)C2CC(=O)N(C)CCCN2CCOCC2)cc(OC)c1 (stereo not drawn),0,7,2,3,6,-1

# Screens as filed in PubChem.
